Measurements published in ChEMBL document CHEMBL5634162, “Cyclohexylalanine-Containing α-Helical Amphipathic Peptide Targets Cardiolipin, Rescuing Mitochondrial Dysfunction in Kidney Injury” (J Med Chem, 2024).
Active and inactive are the calls of the source. The rule behind the calls is not given here. Where a SMILES comes first, the peptide text is derived from it. Bridges are numbered along the chain shown (N, C = ends). Roman numbers before positions name the chains, in order. [ ]: non-standard residue; d: D form. The star is where a group is joined. 5TAMRA = CN(C)c1ccc2c(c1)Oc1cc(N(C)C)ccc1C21OC(=O)c2cc(C(=O)*)ccc21; Cha = N[C@@H](CC1CCCCC1)C(=O)O

Assays:
[1] = Drug localization in H2O2-damaged mitochondria of human tubular epithelial cells pretreated for 3 hrs followed by H2O2 addition measured after 30 mins by fluorescence based analysis; format: ADME; details: epithelial cell, time 3.5 hrs
[2] = Drug localization in mitochondria of human tubular epithelial cells upto 100 nM by MitoTracker probe based assay; format: ADME; details: epithelial cell, 0.1 µM
[3] = Drug uptake in mitochondria of human HeLa cells transfected with Drp1-eGFP at 100 nM incubated for 3 hrs by confocal microscopy; format: ADME; details: 0.1 µM
[4] = Drug localization in mitochondria of human HeLa cells at EC50 incubated for 3 hrs by fluorescence based assay; format: ADME
[5] = system: Epithelial cell; assay: Inhibition of H2O2-induced apoptosis in human tubular epithelial cells at 10 to 100 nM by Annexin V-FITC/PI staining based flow cytometry; format: functional; details: dose 10-100 nM
Summary of the method: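 hTECs exposed to H2O2 0.5 mM; annexin V-FITC/propidium iodide staining 15 min at room temperature in the dark, apoptosis and necrosis percentages by flow cytometry.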

[6] = system: Mus musculus; assay: Protection against […] C57BL/6 mouse model assessed as decrease in cyt C level at 1 mg/kg, ip administered thrice a week prior to induction of bilateral ischemia-reperfusion injury measured after 6 days by IHC analysis; format: functional, organism-based; details: time 6.0 day
[7] = system: Mus musculus; assay: Protection against […] C57BL/6 mouse model assessed as increase in SOD-1 level at 1 mg/kg, ip administered thrice a week prior to induction of bilateral ischemia-reperfusion injury measured after 6 days by IHC analysis; format: functional, organism-based; details: time 6.0 day
[8] = system: Epithelial cell; assay: Induction of H2O2-reduced ATP production in human tubular epithelial cells at 10 to 20 nM incubated for 3 hrs followed by H2O2 measured after 1 hr by fluorescene based analysis; format: functional; details: dose 10-20 nM, time 4.0 hrs
[9] = system: Mus musculus; assay: Protection against colistin-induced nephrotoxicity in C57BL/6 mouse model assessed as reduction in renal fibrosis at 1 mg/kg, ip administered once every other day measured after 7 days by […] analysis; format: functional, organism-based; details: time 7.0 day
Summary of the method: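 Seven-week-old male C57BL/6 mice got colistin 20 mg/kg SC daily for 7 days plus peptide 1 mg/kg intraperitoneally every other day; groups of n = 5 (control, colistin, colistin + peptide). Kidneys were taken at day 7. Cytochrome C was detected by immunohistochemistry (citrate antigen retrieval, HRP-polymer detection, hematoxylin counterstain). Sections were also stained with PAS and Masson's trichrome to score histologic damage and fibrosis.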

[10] = system: Mus musculus; assay: Protection against colistin-induced nephrotoxicity in C57BL/6 mouse model assessed as reduction in blood creatinine level at 1 mg/kg, ip administered once every other day measured upto 7 days; format: functional, organism-based; details: time <= 7.0 day
Summary of the method: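 Male C57BL/6 mice, 7 weeks: colistin 20 mg/kg sc daily for 7 days, peptide 1 mg/kg ip every other day, n = 5 per group. BUN by autoanalyzer and creatinine by modified Jaffe reaction after 7 days; mean ± SEM.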

[11] = Drug localization in lysosomes of human HeLa cells at 100 nM incubated for 3 hrs in presence of CCCP by NAO probe based analysis; format: ADME, subcellular, Lysosome; details: 0.1 µM
Summary of the method: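 HeLa cells given TAMRA-labelled peptide 100 nM for 3 h and cardiolipin stained with NAO (100 nM, 1 h), with or without 20 μM CCCP for 30 min; LysoTracker 50 nM. Confocal images, Pearson r from five independent images (63×) per condition.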

[12] = system: Mus musculus; assay: Protection against […] C57BL/6 mouse model assessed as reduction in inflammatory cell infiltration at 1 mg/kg, ip administered thrice a week prior to induction of bilateral ischemia-reperfusion injury measured after 6 days by IHC analysis; format: functional, organism-based; details: time 6.0 day
[13] = system: Epithelial cell; assay: Reversal of H2O2-induced p16 mRNA level in human tubular epithelial cells at 10 to 100 nM by qPCR analysis; format: functional, cell-based; details: dose 10-100 nM
[14] = system: Mus musculus; assay: Protection against […] C57BL/6 mouse model assessed as reduction in tubular damage at 1 mg/kg, ip administered thrice a week prior to induction of bilateral ischemia-reperfusion injury measured after 6 days by IHC analysis; format: functional, organism-based; details: time 6.0 day
[15] = system: Epithelial cell; assay: Induction of antimycin A-reduced ATP production in human tubular epithelial cells at 10 to 20 nM incubated for 3 hrs followed by antimycin A addition by fluorescene based analysis; format: functional; details: dose 10-20 nM
[16] = system: Epithelial cell; assay: Induction of H2O2-reduced mitochondrial membrane potential in human tubular epithelial cells at 20 to 60 nM pretreated for 3 hrs followed by H2O2 addition measured after 30 mins by fluorescence based analysis; format: functional; details: dose 20-60 nM
Summary of the method: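 hTECs given peptide 3 h then H2O2 1 mM for 30 min; TMRE 600 nM for 15 min, washed, HBSS, plate reader at 37 °C (Ex/Em 525/575 nm).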

[17] = system: Epithelial cell; assay: Inhibition of H2O2-induced intracellular ROS level in human tubular epithelial cells at 20 to 60 nM pretreated for 3 hrs followed by H2O2 addition measured after 30 mins by H2DCFDA staining based analysis; format: functional; details: dose 20-60 nM
Summary of the method: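 hTECs seeded, 24 h later given peptide 3 h, then H2O2 1 mM for 30 min; H2DCFDA 25 μM for 30 min, washed, read in HBSS on plate reader at 37 °C (Ex/Em 485/535 nm).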

[18] = system: Mus musculus; assay: Protection against […] C57BL/6 mouse model assessed as decrease in serum BUN level at 1 mg/kg, ip measured after 23 hrs; format: functional, organism-based

For CC(=O)N[C@@H](CC1CCCCC1)C(=O)N[C@H]1CSSC[C@@H](C(=O)N[C@@H](CCCNC(=N)N)C(N)=O)NC(=O)[C@H](CC2CCCCC2)NC(=O)[C@H](CCCNC(=N)N)NC(=O)[C@H](CCCNC(=N)N)NC(=O)[C@H](CC2CCCCC2)NC(=O)[C@H](CC(C)C)NC(=O)[C@H](CCCNC(=N)N)NC(=O)[C@@H](NC(=O)[C@H](CC2CCCCC2)NC(=O)c2ccc3c(c2)C(=O)OC32c3ccc(N(C)C)cc3Oc3cc(N(C)C)ccc32)CSSC[C@@H](C(=O)N[C@@H](CCCNC(=N)N)C(N)=O)NC(=O)[C@H](CC2CCCCC2)NC(=O)[C@H](CCCNC(=N)N)NC(=O)[C@H](CCCNC(=N)N)NC(=O)[C@H](CC2CCCCC2)NC(=O)[C@H](CC(C)C)NC(=O)[C@H](CCCNC(=N)N)NC1=O (I: Ac-[Cha]CRL[Cha]RR[Cha]CR-NH2 / II: 5TAMRA-[Cha]CRL[Cha]RR[Cha]CR-NH2; disulfide I:2-II:9, I:9-II:2), which Drug uptake [1] is on record?
Its Drug uptake is “Active”.

And the Drug uptake [2]?
Its Drug uptake is “Active”.

What about the Drug uptake [3] of the same compound?
The Drug uptake was “Active”.

And the Drug uptake [4]?
Its Drug uptake is 53%.

And the inhibition [5]?
The inhibition was “Active”.

What about the Activity [6] of the same compound?
The Activity was “Active”.

And the Activity [7]?
The Activity was “Active”.

What about the Activity [8] of the same compound?
Its Activity is “Active”.

What about the Activity [9] of the same compound?
Its Activity is “Active”.

What about the Activity [10] of the same compound?
Its Activity is “Active”.

And the Drug uptake [11]?
Its Drug uptake is “Active”.

And the Activity [12]?
Its Activity is “Active”.

What about the Activity [13] of the same compound?
The Activity was “Active”.

And the Activity [14]?
Its Activity is “Active”.

And the Activity [15]?
The Activity was “Active”.

What about the Activity [16] of the same compound?
Its Activity is “Active”.

What about the inhibition [17] of the same compound?
The inhibition was “Active”.

And the Activity [18]?
Its Activity is “Active”.
